Assay [1] deals with T1, human NK1 receptor (Homo sapiens, UniProt P25103). The assay is described as follows: NK1R antagonist block of SP‐induced Ca2+ mobilization in HEK‐NK1R cells. It is filed as cell-based. The following applies: antagonist 100 nM, 2 min pre‐incubation; n = 5. The gist of the method:
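HEK-293 cells stably expressing human NK1R, grown in IMDM/10% FBS with hygromycin. Loaded with 4 μM Fura-2 AM (60–90 min, 37°C), 100 000 cells/well. After a 30-s baseline, antagonist or DMSO vehicle is added for 2 min, then the stimulus. Ratiometric Ca2+ (340/380 nm) is read over 4 min at 37°C. Paired t-test.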

Assay [2] relates to LAD2 human mast cells. The following applies: cited from earlier work.
In assay [3] the test system is LAD2 human mast cells. The following applies: cited from earlier work. This is another data set of the same source.
Assay [4] relates to LAD2 human mast cells. The experiment in a line: CCL2 release by LAD2 mast cells. It is filed as cell-based. The following applies: 24 h.
The target in a further assay is T2, MRGPRX2 (Homo sapiens, UniProt Q96LB1).
T2 sequence (Q96LB1 1-330): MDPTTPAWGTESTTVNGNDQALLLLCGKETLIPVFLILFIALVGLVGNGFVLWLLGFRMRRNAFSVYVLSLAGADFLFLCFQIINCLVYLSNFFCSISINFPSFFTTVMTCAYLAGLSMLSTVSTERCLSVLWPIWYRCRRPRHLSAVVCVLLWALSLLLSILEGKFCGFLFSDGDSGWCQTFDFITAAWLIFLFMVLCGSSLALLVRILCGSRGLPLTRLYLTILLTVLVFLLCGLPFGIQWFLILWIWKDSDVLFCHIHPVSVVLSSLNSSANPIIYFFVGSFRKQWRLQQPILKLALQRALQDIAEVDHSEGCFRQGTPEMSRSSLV
The experiment in a line: Antagonism of SP activation of MRGPRX2. The following applies: pilot studies, results not shown. It is filed as cell-based.

Assay [5] deals with T1, human NK1 receptor. The assay is described as follows: Ca2+ mobilization in HEK‐NK1R cells. It is filed as cell-based. The following applies: even at high concentrations.
Assay [6] has as its system LAD2 human mast cells. The assay is described as follows: LAD2 cell degranulation. Type of assay: cell-based. The following applies: β‐hexosaminidase release. The gist of the method:
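IgE-sensitized LAD2 cells (wild-type or MRGPRX2-knockdown) in HANKS buffer pH 7.4, 35 000 cells/well, exposed to a concentration range for 30 min at 37°C. Supernatant is incubated with 4 mM p-NAG (pH 4.5) for 90 min at 37°C, quenched with glycine pH 10.7, and read at 405 nm. Release is expressed as % of Triton X-100 (0.1%) lysate total, minus spontaneous release.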

Assay [7] concerns LAD2 human mast cells. The experiment in a line: Ca2+ mobilization in LAD2 cells. Type of assay: cell-based. Conditions: Fura‐2. In outline:
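IgE-sensitized LAD2 cells (JW8 conditioned medium, 48 h), wild-type or MRGPRX2-knockdown, washed in HANKS buffer with 1 mM probenecid. Loaded with 2 μM Fura-2 AM for 60–90 min at 37°C, then plated at 60 000 cells/well. Test compound is injected after a 30-s baseline and the 340/380 nm ratio (510 nm emission) is recorded for 6 min at 37°C. Peak ratios are taken across a concentration range.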

No end group written: not given here.

T1 sequence (P25103 whole entry): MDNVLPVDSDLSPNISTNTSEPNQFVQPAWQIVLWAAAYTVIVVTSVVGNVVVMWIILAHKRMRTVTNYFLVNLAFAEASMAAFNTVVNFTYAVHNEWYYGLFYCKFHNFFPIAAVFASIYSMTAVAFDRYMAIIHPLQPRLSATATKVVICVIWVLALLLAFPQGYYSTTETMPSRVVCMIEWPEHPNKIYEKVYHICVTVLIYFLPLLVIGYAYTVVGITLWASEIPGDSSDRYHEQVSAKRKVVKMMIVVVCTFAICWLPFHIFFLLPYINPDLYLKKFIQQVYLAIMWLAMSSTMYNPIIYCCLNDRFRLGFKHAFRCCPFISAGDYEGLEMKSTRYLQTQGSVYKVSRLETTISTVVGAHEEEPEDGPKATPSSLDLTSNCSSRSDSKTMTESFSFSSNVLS

For `COc1ccc(-n2nnnc2C(F)(F)F)cc1CN[C@H]1CCCN[C@H]1c1ccccc1` [GR205171, vofopitant], on human NK1 receptor [1], the “effect of antagonist pretreatment on SP responses in HEK‐NK1R cells” value was “effectively blocked SP responses”.

Consider `C=CC[N+]1([C@H]2C[C@H]3[C@@H]4CC[C@H]5C[C@H](O)[C@@H](N6CCOCC6)C[C@]5(C)[C@H]4CC[C@]3(C)[C@H]2OC(C)=O)CCCC1` [rocuronium], for which the “Ca^2+ mobilization in LAD2 cells, in words” value with LAD2 human mast cells [2] is listed as “shows a mobilization of Ca^2+”. Further, the “degranulation in LAD2 cells, in words” value with LAD2 human mast cells [3] was “without triggering concomitant degranulation”.

For the compound “SP(1–7)‐COOH: C‐terminally truncated in vivo metabolite of SP, residues 1–7, free acid (RPKPQQF-OH; UniProt P20366 58-64, looked up, fragment)”, the “CCL2 cytokine release from LAD2 cells, in words” value in the assay with LAD2 human mast cells [4] was “minimal and comparable to spontaneous release”. For the same compound, the “antagonism of SP activation of MRGPRX2” value with MRGPRX2 was “not been able to demonstrate any antagonism”. Also, the “activation of NK1R (Ca^2+ mobilization), in words” value with human NK1 receptor [5] is “failed to induce significant activation”. In the assay with LAD2 human mast cells [6], the “LAD2 degranulation, in words” value is “failed to produce cellular activation”. In addition, the “LAD2 Ca^2+ mobilization, in words” value with LAD2 human mast cells [7] is given as “failed to produce cellular activation”.
